Activity calls are given as the source filed them. No cut-off for these calls is given here.
How the values were obtained:
[1] = target: T1, Nuclear factor erythroid 2-related factor 2 (Homo sapiens) (UniProt Q16236); assay: Activation of Nrf2 in human HepG2 cells assessed as increase in GCLC expression level after 3 hrs by Western blot analysis; type: cell-based
T1 sequence (whole entry): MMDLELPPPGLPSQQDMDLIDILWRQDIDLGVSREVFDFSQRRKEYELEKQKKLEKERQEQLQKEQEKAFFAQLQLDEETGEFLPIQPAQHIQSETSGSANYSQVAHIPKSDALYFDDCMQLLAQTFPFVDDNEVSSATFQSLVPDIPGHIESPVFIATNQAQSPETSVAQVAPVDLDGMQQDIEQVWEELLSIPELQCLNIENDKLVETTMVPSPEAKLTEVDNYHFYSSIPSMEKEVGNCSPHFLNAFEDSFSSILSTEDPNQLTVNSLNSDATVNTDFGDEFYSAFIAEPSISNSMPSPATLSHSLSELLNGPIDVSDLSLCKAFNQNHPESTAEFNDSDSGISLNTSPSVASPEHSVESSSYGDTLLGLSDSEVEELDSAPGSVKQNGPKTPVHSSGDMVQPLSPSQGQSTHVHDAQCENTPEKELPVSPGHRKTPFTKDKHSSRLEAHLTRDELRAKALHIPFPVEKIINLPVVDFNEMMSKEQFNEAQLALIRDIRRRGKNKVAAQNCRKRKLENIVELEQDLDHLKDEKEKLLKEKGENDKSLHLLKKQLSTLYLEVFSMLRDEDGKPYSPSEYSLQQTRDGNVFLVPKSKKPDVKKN
Summary of the method: (§1)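 HepG2 cells (2×10^6/well) treated at the indicated concentrations and times. Whole-cell lysates, or nuclear and cytoplasmic fractions, are prepared and quantified by BCA. Samples are run at 40 μg/lane on 12% SDS-PAGE, transferred to nitrocellulose, probed with specific antibodies and HRP secondary (1/5000), and detected by ECL. Where used, LY294002 (15 μM), SP600125 (25 μM) or DTT (400 μM) is added 1 h before compound.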

[2] = target: c-Jun N-terminal kinase, JNK (Homo sapiens) (UniProt P45983+P53779+P45984); assay: Induction of JNK phosphorylation in human HepG2 cells at 5 uM by Western blot analysis; type: cell-based; details: TDE = time-dependent effect; summary of the method: as §1
HepG2 [3] = assay: Cytotoxicity against human HepG2 cells assessed as reduction in cell viability at 5 uM after 24 hrs by MTT assay; type: cell-based; details: hepg2, 24 h
Summary of the method: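 MTT viability in HepG2 cells (5×10^3/well) after 24 h exposure to compound at 5 μM. Formazan dissolved in DMSO and absorbance read at 570 nm. Mean ± SD of three independent experiments.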

[4] = target: T1, Nuclear factor erythroid 2-related factor 2 (Homo sapiens); assay: Activation of Nrf2 in human HepG2 cells assessed as increase in GCLC expression level at 5 uM by Western blot analysis; type: cell-based; details: TDE = time-dependent effect; summary of the method: as §1
[5] = Stability of the compound in PBS at 40 uM at pH 7.4 at 25 degC measured for 30 mins by UV-Vis spectrophotometric analysis; type: physicochemical; details: buffer, pH 7.4, 0.5 h
Summary of the method: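 Compound at 40 μM in PBS (pH 7.4) at 25 °C. UV-visible absorption spectra recorded every 2 min for 30 min against blanks of solution plus DMSO.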

[6] = target: T1, Nuclear factor erythroid 2-related factor 2 (Homo sapiens); assay: (§2) Activation of Nrf2 in human HepG2 cells assessed as cytoprotection against t-BHP-induced oxidative cell death at 5 uM incubated for 24 hrs followed by compound removal with subsequent incubation with 900 uM of t-BHP for 6 hrs in presence of 25 uM JNK inhibitor SP600125 for 1 hr prior to compound treatment by MTT assay; type: cell-based
Summary of the method: (§3)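 HepG2 cells (5×10^3/well) seeded and grown 24 h in 1640 medium with 10% FBS at 37 °C and 5% CO2. Compound is added for 24 h, then removed, and cells are challenged with 900 μM t-BHP for 6 h at 37 °C. MTT (0.5 mg/mL) is added for 4 h, formazan dissolved in DMSO, and absorbance read at 570 nm. Where used, inhibitors are added 1 h before compound. Mean ± SD of three independent experiments.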

[7] = target: T1, Nuclear factor erythroid 2-related factor 2 (Homo sapiens); assay: Activation of Nrf2 in human HepG2 cells assessed as increase in nuclear Nrf2 expression level at 5 uM after 1 to 6 hrs by Western blot analysis; type: cell-based; summary of the method: as §1
[8] = target: T1, Nuclear factor erythroid 2-related factor 2 (Homo sapiens); assay: Activation of Nrf2 in human HepG2 cells assessed as increase in HO-1 expression level at 5 uM in presence of 15 uM PI3K/Akt inhibitor LY294002 for 1 hr prior to compound treatment by Western blot analysis; type: cell-based; summary of the method: as §1
[9] = target: T1, Nuclear factor erythroid 2-related factor 2 (Homo sapiens); assay: as §2, with “100 nM copper chelator NEO” for “25 uM JNK inhibitor SP600125”; type: cell-based; summary of the method: as §3
[10] = target: T1, Nuclear factor erythroid 2-related factor 2 (Homo sapiens); assay: Activation of Nrf2 in human HepG2 cells assessed as increase in cytosolic Nrf2 expression level after 3 hrs by Western blot analysis; type: cell-based; summary of the method: as §1
[11] = target: T1, Nuclear factor erythroid 2-related factor 2 (Homo sapiens); assay: Activation of Nrf2 in human HepG2 cells assessed as cytoprotection against t-BHP-induced oxidative cell death at 5 uM incubated for 24 hrs followed by compound removal with subsequent incubation with 900 uM of t-BHP for 6 hrs by MTT assay; type: cell-based; summary of the method: as §3
[12] = target: RAC-alpha serine/threonine-protein kinase (Homo sapiens) (UniProt P31749); assay: Induction of Akt phosphorylation in human HepG2 cells at 5 uM by Western blot analysis; type: cell-based; details: TDE = time-dependent effect; summary of the method: as §1
HepG2 [13] = assay: Antioxidant activity against t-BHP-induced oxidative stress in human HepG2 cells assessed as inhibition of intracellular ROS accumulation incubated for 24 hrs followed by t-BHP addition for 3 hrs by DCFH-DA staining based flow cytometric analysis; type: functional, cell-based
Summary of the method: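 HepG2 cells (4×10^5/well) exposed to compound (1.25, 2.5 or 5 μM) or DMSO for 24 h, then to 900 μM t-BHP for 3 h. Cells collected, stained with 3 μM DCFH-DA for 30 min at 37 °C in the dark, washed with PBS, and analysed at once by flow cytometry (FITC channel). Values normalised to the corresponding control.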

[14] = target: Keap1/Nrf2 (Homo sapiens) (UniProt Q16236+Q14145); assay: Inhibition of Keap1/Nrf2 interaction in human HepG2 cells assessed as increase in Nrf2 expression level after 3 hrs in presence of DTT for 1 hr prior to compound treatment by Western blot analysis; type: cell-based; summary of the method: as §1
[15] = target: T1, Nuclear factor erythroid 2-related factor 2 (Homo sapiens); assay: Activation of Nrf2 in human HepG2 cells assessed as increase in cytosolic Nrf2 expression level at 5 uM after 12 hrs by Western blot analysis; type: cell-based; summary of the method: as §1
[16] = target: T1, Nuclear factor erythroid 2-related factor 2 (Homo sapiens); assay: Activation of Nrf2 in human HepG2 cells assessed as increase in GCLC expression level after 24 hrs by Western blot analysis; type: cell-based; summary of the method: as §1
[17] = target: T1, Nuclear factor erythroid 2-related factor 2 (Homo sapiens); assay: Activation of Nrf2 in human HepG2 cells assessed as increase in GCLM expression level at 5 uM in presence of 15 uM PI3K/Akt inhibitor LY294002 for 1 hr prior to compound treatment by Western blot analysis; type: cell-based; summary of the method: as §1
[18] = target: T1, Nuclear factor erythroid 2-related factor 2 (Homo sapiens); assay: as §2, with “100” for “25”, “iron chelator DFO” for “JNK inhibitor SP600125”; type: cell-based; summary of the method: as §3
Homo sapiens = species on record: Homo sapiens; assay: Induction of ERK phosphorylation in human HepG2 cells at 5 uM after 15 to 120 mins by Western blot analysis; type: cell-based; summary of the method: as §1

RAC-alpha serine/threonine-protein kinase (Homo sapiens), sequence (P31749 whole entry): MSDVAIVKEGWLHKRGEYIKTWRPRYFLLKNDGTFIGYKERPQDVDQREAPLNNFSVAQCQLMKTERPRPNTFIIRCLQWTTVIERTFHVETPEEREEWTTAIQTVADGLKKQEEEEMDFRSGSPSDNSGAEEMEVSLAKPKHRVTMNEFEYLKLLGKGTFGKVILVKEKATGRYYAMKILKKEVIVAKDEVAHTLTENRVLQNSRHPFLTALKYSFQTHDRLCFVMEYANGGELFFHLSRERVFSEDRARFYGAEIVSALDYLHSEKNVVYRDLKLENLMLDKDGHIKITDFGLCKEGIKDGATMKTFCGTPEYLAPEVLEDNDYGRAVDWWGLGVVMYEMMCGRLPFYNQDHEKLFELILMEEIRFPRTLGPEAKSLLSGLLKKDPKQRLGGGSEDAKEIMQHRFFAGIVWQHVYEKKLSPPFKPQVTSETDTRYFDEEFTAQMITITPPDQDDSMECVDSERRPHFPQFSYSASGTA
Keap1/Nrf2 (Homo sapiens), sequence (Q14145 whole entry, looked up, one chain of several): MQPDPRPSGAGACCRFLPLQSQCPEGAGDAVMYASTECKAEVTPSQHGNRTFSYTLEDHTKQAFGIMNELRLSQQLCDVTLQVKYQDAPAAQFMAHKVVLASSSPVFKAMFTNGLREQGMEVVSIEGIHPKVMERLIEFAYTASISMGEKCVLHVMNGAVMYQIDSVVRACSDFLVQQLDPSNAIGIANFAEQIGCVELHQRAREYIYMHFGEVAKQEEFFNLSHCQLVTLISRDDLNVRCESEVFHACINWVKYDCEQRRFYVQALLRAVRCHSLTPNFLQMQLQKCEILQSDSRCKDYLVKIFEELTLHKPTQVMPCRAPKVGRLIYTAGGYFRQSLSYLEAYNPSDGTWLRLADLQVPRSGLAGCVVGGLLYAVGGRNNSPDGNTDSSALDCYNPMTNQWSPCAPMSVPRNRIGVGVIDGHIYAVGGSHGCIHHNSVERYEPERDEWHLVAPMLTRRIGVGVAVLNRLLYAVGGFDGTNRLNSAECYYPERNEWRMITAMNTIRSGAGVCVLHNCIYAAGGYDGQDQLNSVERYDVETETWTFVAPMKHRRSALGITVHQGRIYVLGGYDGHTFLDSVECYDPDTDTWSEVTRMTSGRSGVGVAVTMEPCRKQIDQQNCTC

- Activity [1]: Active
- Activity [2]: Tde
- Activity [4]: Tde
- Stability [5]: Stable
- Activity [7]: Active
- Activity [8]: inactive
- Activity [10]: Dose-dependent effect
- Activity [12]: Tde
- inhibition [14]: inactive
- Activity [15]: inactive
- Activity [16]: Dose-dependent effect
- Activity [17]: inactive
Structure (SMILES): CC(C)(C(=O)/C=C/c1ccc(O)c(O)c1)C(=O)/C=C/c1ccc(O)c(O)c1
- Activity (HepG2 [3]): Non-Toxic
- Activity [6]: inactive
- Activity [9]: inactive
- Activity [11]: Active
- inhibition (HepG2 [13]): Dose-dependent effect
- Activity [18]: inactive
- Activity (Homo sapiens): inactive

Reference: ChEMBL document CHEMBL4020714, “Design, synthesis, and evaluation of curcumin derivatives as Nrf2 activators and cytoprotectors against oxidative death” (Eur J Med Chem, 2017)
